According to ChEMBL document CHEMBL1157974, “C18 dibenzocyclooctadiene lignans from Kadsura philippinensis” (2006):

Key:
Format in all cases: functional
[1] = system: HeLa; assay: Cytotoxicity against human HeLa cells by MTT assay; settings: read-out: ED50 (the source's name)
Summary of the method: (§1)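 Cells obtained from ATCC. Cytotoxicity read by MTT [3-(4,5-dimethylthiazol-2-yl)-2,5-diphenyltetrazolium bromide] colorimetric method.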

[2] = system: KB; assay: Cytotoxicity against human KB cells by MTT assay; settings: read-out: ED50 (the source's name); summary of the method: as §1
[3] = Cytotoxicity against human Hepa 59T/VGH cells by MTT assay; settings: read-out: ED50 (the source's name)
[4] = system: Radical scavenging activity; assay: Antioxidant activity assessed as DPPH radical scavenging activity at 100 uM
Summary of the method: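 Test compound in 100 mM Tris-HCl (pH 7.4) added to 500 μM DPPH in ethanol (concentration of the added solution), shaken, then left 20 min at room temperature in the dark. Absorbance read at 517 nm by UV-vis spectrophotometer; a table footnote cites a DPPH-HPLC method. Values are mean ± SD of 8 samples.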

Row | SMILES | EC50 [1] | EC50 [2] | EC50 [3] | Activity [4]
1 | COc1cc2c(c(O)c1OC)-c1c(cc3c(c1OC)OCO3)[C@H](OC(=O)/C=C/c1ccccc1)[C@H](C)[C@H](C)C2 [1-DEMETHYLKADSUPHILIN A] | ≥ 5 µg/mL | ≥ 5 µg/mL | ≥ 5 µg/mL | 
2 | C/C=C(/C)C(=O)O[C@H]1c2cc3c(c(OC)c2-c2c(cc(OC)c(OC)c2O)C[C@@H](C)[C@H]1C)OCO3 [ANGELOYLBINANKADSURIN A] | ≥ 5 µg/mL | ≥ 5 µg/mL | ≥ 5 µg/mL | 2.3%
3 | COc1c(O)cc2c(c1OC)-c1c(cc3c(c1OC)OCO3)C[C@H](C)[C@H](C)[C@@H]2O [KADSUPHILINS B] | ≥ 5 µg/mL | ≥ 5 µg/mL | ≥ 5 µg/mL | 
4 | O=C1O[C@H]([C@@H](O)CO)C(O)=C1O |  |  |  | 12.5%
5 | COc1cc2c(c(OC)c1OC)-c1c(cc3c(c1OC)OCO3)[C@H](OC(=O)/C=C/c1ccccc1)[C@H](C)[C@H](C)C2 [KADSUPHILINS A] | ≥ 5 µg/mL | ≥ 5 µg/mL | ≥ 5 µg/mL | 1.5%
6 | COC1=C(OC)C(=O)[C@]23C(=C1)C[C@@H](C)[C@@]2(C)[C@@H](O)c1cc2c(cc13)OCO2 [KADSULIGNAN K] | ≥ 5 µg/mL | ≥ 5 µg/mL | ≥ 5 µg/mL | 4.6%
7 | C/C=C(/C)C(=O)O[C@H]1c2cc3c(c(OC)c2-c2c(cc(OC)c(OC)c2O)[C@H](OC(=O)/C(C)=C\C)[C@](C)(O)[C@H]1C)OCO3 [SCHIZANRIN J] | ≥ 5 µg/mL | ≥ 5 µg/mL | ≥ 5 µg/mL | 1.9%
8 | COc1c2c(cc3c1-c1c(cc4c(c1OC)OCO4)[C@H](O)[C@@H](C)[C@@H](C)C3)OCO2 | ≥ 5 µg/mL | ≥ 5 µg/mL | ≥ 5 µg/mL | 
